Columns and labels:
HeLa = experiment: Cytotoxicity against human HeLa cells after 72 hrs by MTT assay; format: functional, cell-based
Method in brief: (§1)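 Cell growth measured by MTT read-out after 72 h continuous drug exposure. IC50 values derived from at least three independent experiments.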

[1] = Effective permeability of the compound in human Caco2 cells at 50 uM after 15 to 90 mins in presence of sodium azide; format: ADME, cell-based; conditions: Caco-2, with sodium azide (concentration not stated), read-out: Peff
Method in brief: (§2)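 Caco-2 monolayers dosed at 50 μM. Transport measured in both directions, apical to basal (Pab) and basal to apical (Pba), in separate runs with and without the metabolic inhibitor sodium azide. Permeability coefficients were calculated with sink or non-sink equations. Values are means of three independent experiments.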

[2] = Effective permeability of the compound in human Caco2 cells at 50 uM after 15 to 90 mins; format: ADME, cell-based; conditions: Caco-2, read-out: Peff; method in brief: as §2
A2780 = experiment: Cytotoxicity against human A2780 cells after 72 hrs by MTT assay; format: functional, cell-based; conditions: A2780, 72 h; method in brief: as §1
A549 = experiment: Cytotoxicity against human A549 cells after 72 hrs by MTT assay; format: functional, cell-based; conditions: A549, 72 h; method in brief: as §1
PC-3 = experiment: Cytotoxicity against human PC3 cells after 72 hrs by MTT assay; format: functional, cell-based; conditions: PC-3, 72 h; method in brief: as §1
MDA-MB-231 = experiment: Cytotoxicity against human MDA-MB-231 cells after 72 hrs by MTT assay; format: functional, cell-based; conditions: MDA-MB-231, 72 h; method in brief: as §1
MCF7 = experiment: Cytotoxicity against human MCF7 cells after 72 hrs by MTT assay; format: functional, cell-based; conditions: MCF7, 72 h; method in brief: as §1
MOLT-4 = experiment: Cytotoxicity against human MOLT4 cells after 72 hrs by MTT assay; format: functional, cell-based; conditions: MOLT-4, 72 h; method in brief: as §1
K562 [3] = experiment: Cytotoxicity against human K562 cells after 72 hrs by MTT assay; format: functional, cell-based; conditions: K562, 72 h; method in brief: as §1
K562 [4] = experiment: Ratio of topotecan IC50 to compound IC50 for human K562 cells; format: functional

Compound | IC50 (HeLa) | Papp at 50 µM [1] | Papp at 50 µM [2] | IC50 (A2780) | IC50 (A549) | IC50 (PC-3) | IC50 (MDA-MB-231) | IC50 (MCF7) | IC50 (MOLT-4) | IC50 (K562 [3]) | Ratio IC50 (K562 [4])
CC[C@@]1(O)C(=O)OCc2c1cc1n(c2=O)Cc2cc3c(CNC(C)=O)c(O)ccc3nc2-1 | > 5000 nM | 1.52 ×10⁻⁶ cm/s | 1.17 ×10⁻⁶ cm/s |  |  |  |  |  |  |  | 
CC[C@@]1(O)C(=O)OCc2c1cc1n(c2=O)Cc2cc3c(CN4CCCC4=O)c(O)ccc3nc2-1 | > 5000 nM | 1.33 ×10⁻⁶ cm/s | 0.48 ×10⁻⁶ cm/s |  |  |  |  |  |  |  | 
CC[C@@]1(O)C(=O)OCc2c1cc1n(c2=O)Cc2cc3ccccc3nc2-1 [CAMPTOTHECIN] | 24 nM | 1 ×10⁻⁶ cm/s | 7.88 ×10⁻⁶ cm/s | 13 nM | 99 nM | 78 nM | 162 nM | 26 nM | 0.04 nM | 31 nM | 
CC[C@@]1(O)C(=O)OCc2c1cc1n(c2=O)Cc2cc3c(CN(C)C)c(O)ccc3nc2-1 [TOPOTECAN] |  | 2.88 ×10⁻⁶ cm/s | 1.77 ×10⁻⁶ cm/s | 33 nM | 354 nM | 62 nM | > 500 nM | 63 nM | 19 nM | 500 nM | 
CC[C@@]1(O)C(=O)OCc2c1cc1n(c2=O)Cc2cc3c(CN4C(=O)c5ccccc5C4=O)c(O)ccc3nc2-1 | 1270 nM |  |  |  |  |  |  |  |  |  | 
CC[C@@]1(O)C(=O)OCc2c1cc1n(c2=O)Cc2cc3c(CN4C(=O)C=CC4=O)c(O)ccc3nc2-1 | > 5000 nM |  |  |  |  |  |  |  |  |  | 
CC[C@@]1(O)C(=O)OCc2c1cc1n(c2=O)Cc2cc3c(CN4C(=O)C5=C(CCCC5)C4=O)c(O)ccc3nc2-1 | 214 nM |  |  | 41 nM | 346 nM | 103 nM | > 500 nM | 159 nM | 15 nM | > 500 nM | 
CC[C@@]1(O)C(=O)OCc2c1cc1n(c2=O)Cc2cc3cc(O)ccc3nc2-1 [HYDROXYCAMPTOTHECIN] |  | 1.01 ×10⁻⁶ cm/s | 7.88 ×10⁻⁶ cm/s |  |  |  |  |  |  |  | 
CC[C@@]1(O)C(=O)OCc2c1cc1n(c2=O)Cc2cc3c(CN4C(=O)C5=C(CCCC5)C4=O)c(OC)ccc3nc2-1 | 173 nM | 2.58 ×10⁻⁶ cm/s | 4.91 ×10⁻⁶ cm/s | 28 nM | 226 nM | 51 nM | 500 nM | 78 nM | 14 nM | 109 nM | 5
